pIC50: −log10 of the molar value. Calls of active or inactive are those of the source. The rule behind the calls is not given here.

A word on the pIC50: it is the IC50 on a negative log10 scale, so that one unit is a factor of ten.

The target of test [1] is Leucine--tRNA ligase, cytoplasmic (Homo sapiens) (UniProt Q9P2J5). The test is described as follows: Inhibition of LRS-mediated mTORC1 activation in HEK293 cells assessed as decrease in leucine-induced S6K phosphorylation at T389 at 200 uM treated prior to leucine induction measured after 10 mins by Western blot method. Format: cell-based. In outline:
(§1)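 HEK293 cells were pretreated at one fixed level: test agents at 200 μM, rapamycin at 100 nM or leucinol at 800 μM. mTORC1 was then activated by adding leucine for 10 min. Lysates were Western blotted for phospho-S6K, total S6K, LRS, mTOR and phospho-mTOR.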
(Immunoblotting shows a protein as a band on a membrane.)

Test [2] relates to HEK293. The test is described as follows: Effect on S6K expression in HEK293 cells at 200 uM treated prior to leucine addition measured after 10 mins by Western blot method. The test is classed as functional, cell-based. The settings on record: Homo sapiens. In outline:
as §1

Test [3] concerns HEK293. The test is described as follows: Effect on LRS expression in HEK293 cells at 200 uM treated prior to leucine addition measured after 10 mins by Western blot method. Format: functional, cell-based. The settings on record: Homo sapiens. In short, it runs like this: as §1
Test [4] relates to HEK293. The test is described as follows: Effect on mTOR expression in HEK293 cells at 200 uM treated prior to leucine addition measured after 10 mins by Western blot method. The test is classed as functional, cell-based. To be noted: Homo sapiens. In short, it runs like this:
as §1

In test [5] the target is Serine/threonine-protein kinase mTOR (Homo sapiens) (UniProt P42345). The test can be described thus: Inhibition of mTOR phosphorylation in HEK293 cells at 200 uM treated prior to leucine addition measured after 10 mins by Western blot method. The test is classed as cell-based. In short, it runs like this:
as §1

Test [6] has as its target Leucine--tRNA ligase, cytoplasmic (Homo sapiens) (UniProt Q9P2J5). The test is described as follows: Inhibition of LRS-mediated mTORC1 activation in HEK293 cells assessed as decrease in leucine-induced S6K phosphorylation at T389 at 100 nM treated prior to leucine induction measured after 10 mins by Western blot method. The test is classed as cell-based. In short, it runs like this:
as §1

Test [7] shares this target. The test can be described thus: Inhibition of LRS-mediated mTORC1 activation in HEK293 cells assessed as decrease in leucine-induced S6K phosphorylation at T389 at 100 uM treated prior to leucine induction measured after 10 mins by Western blot method. The test is classed as cell-based. In outline:
(§2)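 Dose-dependent series in HEK293 cells. Compounds were given as pretreatment at several concentrations, then leucine was added for 10 min to activate mTORC1. Western blots were probed for phospho-S6K, S6K, LRS, mTOR and phospho-mTOR.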

For test [8], the system named is HEK293. The test is described as follows: Effect on S6K expression in HEK293 cells at 20 to 200 uM treated prior to leucine addition measured after 10 mins by Western blot method. To be noted: Homo sapiens. The test is classed as functional, cell-based. In outline: as §2
Test [9] concerns HEK293. The test can be described thus: Effect on LRS expression in HEK293 cells at 20 to 200 uM treated prior to leucine addition measured after 10 mins by Western blot method. The settings on record: Homo sapiens. Format: functional, cell-based. In outline:
as §2

Test [10] relates to HEK293. The test is described as follows: Effect on mTOR expression in HEK293 cells at 20 to 200 uM treated prior to leucine addition measured after 10 mins by Western blot method. The test is classed as functional, cell-based. The settings on record: Homo sapiens. In short, it runs like this:
as §2

In test [11] the target is Serine/threonine-protein kinase mTOR (Homo sapiens) (UniProt P42345). The test can be described thus: Inhibition of mTOR phosphorylation in HEK293 cells at 20 to 200 uM treated prior to leucine addition measured after 10 mins by Western blot method. The test is classed as cell-based. In short, it runs like this: as §2
Test [12] addresses Leucine--tRNA ligase, cytoplasmic (Homo sapiens) (UniProt Q9P2J5). The test is described as follows: Inhibition of LRS aminooleucylation in HEK293 cells assessed as residual activity. The test is classed as cell-based.
Test [13] has as its system A549. The test is described as follows: Cytotoxicity against human A549 cells assessed as growth inhibition after 72 hrs by SRB assay. The test is classed as functional, cell-based. To be noted: A549, 72 h. In outline: (§3)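 Growth-inhibition IC50 values in a panel of cancer lines: A549 (lung), HCT116 (colon), K562 (leukemia), MDA-MB-231 (breast), SK-Hep-1 (liver) and SNU638 (stomach), plus MRC5 (described as normal lung epithelial cells). Etoposide was run in parallel as the positive control.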

Test [14] deals with HCT-116. The test is described as follows: Cytotoxicity against human HCT116 cells assessed as growth inhibition after 72 hrs by SRB assay. The test is classed as functional, cell-based. To be noted: HCT-116, 72 h. In outline: as §3
Background: In SRB staining, fixed cells bind dye roughly in proportion to their protein.

Test [15] concerns K562. The test is described as follows: Cytotoxicity against human K562 cells assessed as growth inhibition after 72 hrs by SRB assay. Format: functional, cell-based. The settings on record: K562, 72 h. In short, it runs like this: as §3
Test [16] relates to MDA-MB-231. The test is described as follows: Cytotoxicity against human MDA-MB-231 cells assessed as growth inhibition after 72 hrs by SRB assay. The test is classed as functional, cell-based. The settings on record: MDA-MB-231, 72 h. In outline:
as §3

Test [17] has as its system SK-HEP1. The test can be described thus: Cytotoxicity against human SKHEP1 cells assessed as growth inhibition after 72 hrs by SRB assay. The test is classed as functional, cell-based. The settings on record: SK-HEP1, 72 h. In short, it runs like this:
as §3

Test [18] concerns SNU-638. The test is described as follows: Cytotoxicity against human SNU638 cells assessed as growth inhibition after 72 hrs by SRB assay. The settings on record: SNU-638, 72 h. The test is classed as functional, cell-based. In outline: as §3
Test [19] relates to MRC5. The test is described as follows: Cytotoxicity against human MRC5 cells assessed as growth inhibition after 72 hrs by SRB assay. To be noted: MRC5, 72 h. The test is classed as cell-based. In outline: as §3
In test [20] the target is Leucine--tRNA ligase, cytoplasmic (Homo sapiens) (UniProt Q9P2J5). The test can be described thus: Inhibition of LRS-mediated mTORC1 activation in HEK293 cells assessed as decrease in leucine-induced S6K phosphorylation at T389 at 800 uM treated prior to leucine induction measured after 10 mins by Western blot method. The test is classed as cell-based. In outline:
as §1

The target is the same in test [21]. The test can be described thus: Inhibition of LRS-mediated mTORC1 activation in HEK293 cells assessed as decrease in leucine-induced S6K phosphorylation at T389 treated prior to leucine induction measured after 10 mins by Western blot method. The test is classed as cell-based. In short, it runs like this:
as §2

Chain of Leucine--tRNA ligase, cytoplasmic (Homo sapiens) (Q9P2J5 whole entry, looked up): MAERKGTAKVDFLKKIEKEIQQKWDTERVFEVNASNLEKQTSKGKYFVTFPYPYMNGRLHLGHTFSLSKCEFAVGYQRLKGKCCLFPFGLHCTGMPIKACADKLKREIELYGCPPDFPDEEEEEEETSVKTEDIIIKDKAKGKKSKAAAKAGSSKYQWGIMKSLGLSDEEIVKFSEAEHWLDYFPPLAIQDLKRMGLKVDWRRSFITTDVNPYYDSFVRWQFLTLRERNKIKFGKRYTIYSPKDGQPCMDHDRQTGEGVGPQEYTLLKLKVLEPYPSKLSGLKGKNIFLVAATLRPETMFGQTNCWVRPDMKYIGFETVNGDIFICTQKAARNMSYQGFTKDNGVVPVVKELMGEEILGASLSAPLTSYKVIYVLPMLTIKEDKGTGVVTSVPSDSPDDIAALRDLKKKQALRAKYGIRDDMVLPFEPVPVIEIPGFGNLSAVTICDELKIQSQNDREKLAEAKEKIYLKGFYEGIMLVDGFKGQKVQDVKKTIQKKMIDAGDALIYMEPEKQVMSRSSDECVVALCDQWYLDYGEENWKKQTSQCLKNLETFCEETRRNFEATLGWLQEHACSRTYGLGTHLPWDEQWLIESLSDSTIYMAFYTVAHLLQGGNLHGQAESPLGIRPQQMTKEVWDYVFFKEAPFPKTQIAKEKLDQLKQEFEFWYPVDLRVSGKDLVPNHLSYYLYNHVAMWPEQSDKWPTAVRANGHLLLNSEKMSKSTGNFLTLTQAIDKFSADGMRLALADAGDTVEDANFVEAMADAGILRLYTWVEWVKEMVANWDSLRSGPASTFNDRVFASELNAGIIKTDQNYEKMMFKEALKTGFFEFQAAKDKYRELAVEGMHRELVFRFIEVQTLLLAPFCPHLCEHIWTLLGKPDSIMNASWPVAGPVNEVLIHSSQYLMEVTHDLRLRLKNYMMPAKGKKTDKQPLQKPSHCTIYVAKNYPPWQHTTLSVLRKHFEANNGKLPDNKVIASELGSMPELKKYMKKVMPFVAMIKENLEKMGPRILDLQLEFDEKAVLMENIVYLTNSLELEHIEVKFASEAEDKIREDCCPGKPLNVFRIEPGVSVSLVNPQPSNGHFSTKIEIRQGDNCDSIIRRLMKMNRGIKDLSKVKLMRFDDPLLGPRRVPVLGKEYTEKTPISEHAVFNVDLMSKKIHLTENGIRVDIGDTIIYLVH

On to `COc1cc2ncnc(Nc3ccc(F)c(Cl)c3)c2cc1OC(=O)[C@@H](O)CC(C)C`, for which the inhibition result in test [1] and in [5] was “inactive” each time. For the same molecule, the outcome in [2], in [3] and in test [4] was inactive.

For `CO[C@H]1C[C@@H]2CC[C@@H](C)[C@@](O)(O2)C(=O)C(=O)N2CCCC[C@H]2C(=O)O[C@H]([C@H](C)C[C@@H]2CC[C@@H](O)[C@H](OC)C2)CC(=O)[C@H](C)/C=C(\C)[C@@H](O)[C@@H](OC)C(=O)[C@H](C)C[C@H](C)/C=C/C=C/C=C/1C`, the inhibition result in [6] is “Active”.

On to `COc1cc2ncnc(Nc3ccc(F)c(Cl)c3)c2cc1OCCNC(=O)[C@@H](N)CC(C)C`, for which, in test [1], the inhibition entry is “Active”. Further, the inhibition result in test [7] and in test [11] was “inactive” each time. Further, the outcome in test [8], in test [9] and in test [10] was inactive. For the same molecule, in test [12], the Activity is over 70%. Also, the pIC50 in test [13] is 5.55; in test [14], 5.37; in [15], 5.42; in test [16], 5.34; in test [17], 5.66; in test [18], 5.53. In addition, in [19], the negative logarithm of the IC50 (pIC50) is under 4.70.

In the case of `COc1cc2ncnc(Nc3ccc(F)c(Cl)c3)c2cc1OS(=O)(=O)NC(=O)[C@@H](N)CC(C)C`, in test [1], the inhibition result was “Active”. For the same molecule, the outcome in [2], in test [3] and in [4] was inactive. In addition, the inhibition result in test [5] was “inactive”.

For `COc1cc2ncnc(Nc3ccc(F)c(Cl)c3)c2cc1OC(=O)[C@@H](N)CC(C)C`, the inhibition entry in test [1] and in test [5] was “inactive” throughout. The outcome in [2], in [3] and in [4] was inactive.

With `CC(C)C[C@H](N)CO`, in test [20], the inhibition result was “Active”.

In the case of `COc1cc2ncnc(Nc3ccc(F)c(Cl)c3)c2cc1OCCOC(=O)[C@@H](O)CC(C)C`, the inhibition entry in test [21] is “Dose-dependent effect”. Besides, the outcome in test [8], in test [9] and in test [10] was inactive. Moreover, the inhibition result in [11] is “inactive”. Also, the Activity in test [12] is over 70%. In addition, the pIC50 in [13] was 5.50; in test [14] it was 5.51; in test [15], 5.41; in test [16] it was 5.69; in test [17] it was 5.86; in test [18], 5.47. Moreover, in test [19], the negative-log IC50 (pIC50) is 5.95.

For the molecule `COc1cc2ncnc(Nc3ccc(F)c(Cl)c3)c2cc1OCCOC(=O)[C@@H](N)CC(C)C`, the inhibition entry in [1] and in test [7] was “Active” throughout. Further, the result in [8], in test [9] and in test [10] was inactive. Further, the inhibition entry in test [11] is “inactive”. Moreover, the negative-log IC50 (pIC50) in [13] was 5.44; in test [14], 5.40; in [15] it was 5.40; in test [16], 5.44; in test [17] it was 5.71; in test [18] it was 5.41. In addition, the negative-log IC50 (pIC50) in [19] was 5.73.

Take `COc1cc2ncnc(Nc3ccc(F)c(Cl)c3)c2cc1OCCOS(=O)(=O)NC(=O)[C@@H](N)CC(C)C`: the inhibition result in [1] and in test [5] was “inactive” throughout. In addition, the outcome in [2], in test [3] and in test [4] was inactive.

As to `COc1cc2ncnc(Nc3ccc(F)c(Cl)c3)c2cc1OS(=O)(=O)NC(=O)[C@@H](O)CC(C)C`, the inhibition result in test [1] was “Active”. The inhibition entry in test [21] is “Dose-dependent effect”. Moreover, the outcome in test [8], in test [9] and in test [10] was inactive. In test [11], the inhibition result was “inactive”. The Activity in [12] was over 70%. Also, the pIC50 in test [13] was 5.36; in test [14] it was 5.39; in [15], 5.39; in [16] it was 5.21; in test [17], 5.48; in test [18], 5.31. Also, the negative logarithm of the IC50 (pIC50) in [19] was 4.73.

As to `COc1cc2ncnc(Nc3ccc(F)c(Cl)c3)c2cc1OCCNC(=O)[C@@H](O)CC(C)C`, the inhibition entry in test [1] was “Active”. Moreover, the outcome in test [2], in [3] and in test [4] was inactive. For the same molecule, in test [5], the inhibition entry was “inactive”.

With `COc1cc2ncnc(Nc3ccc(F)c(Cl)c3)c2cc1OCCOS(=O)(=O)NC(=O)[C@@H](O)CC(C)C`, the inhibition entry in test [1] and in [5] was “inactive” in each case. For the same molecule, the result in [2], in test [3] and in [4] was inactive.

These data come from ChEMBL document CHEMBL4229473, “Discovery of novel leucyladenylate sulfamate surrogates as leucyl-tRNA synthetase (LRS)-targeted mammalian target of rapamycin complex 1 (mTORC1) inhibitors” (Bioorg Med Chem, 2018).
